Laboratory results as given in paper PMC3947039 (ACS chemical biology, 2013).

Experiments:
[1] = system: db/db mice; assay: Excisional diabetic wound-healing model, topical treatment; assay type: in vivo, mouse
In short: (§1)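 Test compound dissolved in saline at 5.0 mg mL−1 as the dosing solution; saline vehicle; both filter-sterilised. Applied topically to excisional wounds in db/db or wild-type mice. Wound healing scored on days 1, 3, 7, 10 and 14, with n = 35, 28, 21, 14 and 7 mice on those days. Results given as mean ± SD, with treated versus vehicle compared statistically.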

[2] = system: wild-type mice; assay: Excisional wound-healing model in wild-type mice, topical treatment; assay type: in vivo, mouse
In short: as §1

[3] = system: db/db mice; assay: H&E staining of wounds, re-epithelialization, db/db mice; assay type: in vivo, mouse; details: topical, day 14
In short: (§2)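 Wounds were treated topically with the test compound in saline, or with saline vehicle alone. Wounds were imaged at a common scale. Day-14 wound tissue was H&E stained, and the re-epithelialized region was traced on the sections.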

[4] = system: wild-type mice; assay: H&E staining of wounds, re-epithelialization, wild-type mice; assay type: in vivo, mouse; details: topical, day 14
In short: as §2

[5] = target: MMP-9 (Mus musculus, UniProt P41245); assay: In-situ zymography with DQ-gel in diabetic wound tissues; assay type: in vivo; details: db/db mice, versus vehicle
In short: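 db/db wounds were treated topically with the test compound or vehicle. Wound sections were incubated with the fluorogenic MMP gelatin substrate DQ-gel to localise MMP activity in situ. Nuclei were counterstained with DAPI, and the green fluorescence was imaged merged with the DAPI signal.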

[6] = system: apoptotic cells in wounds of diabetic mice; assay: TUNEL apoptosis detection in diabetic wound tissues; assay type: in vivo, mouse; details: versus vehicle
[7] = system: MMP-1; details: at 250 μM; cited from earlier work
[8] = system: MMP-7; details: at 250 μM; cited from earlier work
[9] = system: MMP-19; details: at 30 μM; cited from earlier work
[10] = system: ADAM9; details: at 20 μM; cited from earlier work
[11] = system: ADAM10; details: at 20 μM; cited from earlier work
[12] = target: ADAM17; details: read-out: Ki ADAM17; competitive; cited from earlier work
[13] = system: non-diabetic wounds in rats; details: cited from earlier work
[14] = system: non-diabetic wounds in pigs; details: cited from earlier work
[15] = system: non-diabetic wounds in humans; details: cited from earlier work

Chain of MMP-9 (P41245 108-730): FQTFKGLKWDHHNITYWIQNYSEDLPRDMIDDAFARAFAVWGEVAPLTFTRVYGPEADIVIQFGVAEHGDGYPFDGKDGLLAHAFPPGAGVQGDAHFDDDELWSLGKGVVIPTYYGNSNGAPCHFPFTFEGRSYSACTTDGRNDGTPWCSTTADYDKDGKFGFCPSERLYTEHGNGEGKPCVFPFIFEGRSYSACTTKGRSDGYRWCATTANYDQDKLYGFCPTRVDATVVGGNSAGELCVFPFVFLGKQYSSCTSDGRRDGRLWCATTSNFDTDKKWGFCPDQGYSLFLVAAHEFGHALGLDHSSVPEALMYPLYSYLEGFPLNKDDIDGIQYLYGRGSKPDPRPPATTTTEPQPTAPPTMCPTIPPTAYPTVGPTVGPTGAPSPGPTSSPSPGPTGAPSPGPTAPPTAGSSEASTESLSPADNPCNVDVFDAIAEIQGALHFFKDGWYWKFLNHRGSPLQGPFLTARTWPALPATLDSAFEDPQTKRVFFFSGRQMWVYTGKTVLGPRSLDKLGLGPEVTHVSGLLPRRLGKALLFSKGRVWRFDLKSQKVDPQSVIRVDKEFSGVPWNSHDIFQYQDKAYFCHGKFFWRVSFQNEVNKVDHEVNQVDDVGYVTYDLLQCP

SMILES: Nc1ccc(Oc2ccc(S(=O)(=O)CC3CS3)cc2)cc1 (stereo not shown) [ND-322]
- wound healing as a percentage of the initial wound area ([1]; day 10, mean ± SD): 70 ± 16%
- wound healing as a percentage of the initial wound area ([1]; day 14, mean ± SD): 92 ± 4%
- wound healing, difference versus vehicle-treated ([1]; days 1, 3 and 7, p > 0.2): not statistically significant
- wound healing as a percentage of the initial wound area ([2]; day 7, mean ± SD): 62 ± 19%
- wound healing as a percentage of the initial wound area ([2]; day 10, mean ± SD): 82 ± 11%
- wound healing as a percentage of the initial wound area ([2]; day 14, mean ± SD): 96 ± 4%
- re-epithelialization (H&E staining) [3]: complete re-epithelialization
- re-epithelialization (H&E staining) [4]: complete re-epithelialization
- gelatinase activity (due to MMP-9) in wound tissues [5]: significantly decreased
- apoptosis in wound tissues (TUNEL) [6]: significantly decreased
- inhibition of MMP-1 [7]: 10%
- inhibition of MMP-7 [8]: 16%
- inhibition of MMP-19 [9]: 9%
- inhibition of ADAM9 [10]: 30%
- inhibition of ADAM10 [11]: 21%
- Ki [12]: 15.7 ± 2 µM

SMILES: CNC(=O)[C@H](Cc1c[nH]c2ccccc12)NC(=O)[C@@H](CC(=O)NO)CC(C)C [ilomastat]
- epithelialization [13]: diminished epithelialization
- wound closure [13]: delayed wound closure
- epithelialization [14]: diminished epithelialization
- wound closure [14]: delayed wound closure
- epithelialization [15]: diminished epithelialization
- wound closure [15]: delayed wound closure
